MrgX1 antagonist: antagonists of human MrgX1 receptor, primary screen, HEK293 cells, Fluo-4 calcium flux | BAM8-22 antagonism; stronger effect = lower value | B-score at 10 µM | 310,000 tested, 1.3% active;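 active = calcium-response B-score plate-corrected more than 3 library SD below zero, starting fluorescence within 5 deviations, no agonist response on first addition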;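 note: peak minus trough fluorescence over baseline after final BAM8-22 challenge near maximal dose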
Target sequence (Q96LB2 whole entry, looked up): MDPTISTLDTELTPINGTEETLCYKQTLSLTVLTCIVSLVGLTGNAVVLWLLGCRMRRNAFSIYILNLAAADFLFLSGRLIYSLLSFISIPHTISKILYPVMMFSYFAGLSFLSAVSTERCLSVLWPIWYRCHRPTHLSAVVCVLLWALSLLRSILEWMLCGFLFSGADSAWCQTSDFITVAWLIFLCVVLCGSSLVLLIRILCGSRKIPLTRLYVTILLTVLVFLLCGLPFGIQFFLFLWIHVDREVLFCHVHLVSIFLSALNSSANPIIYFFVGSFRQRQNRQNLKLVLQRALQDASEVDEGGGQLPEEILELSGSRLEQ
RGS4 inh: RGS4 inhibitors, primary screen, cell-based, HEK293 M3R inducible RGS4, calcium flux; Fluo-4 calcium flux; stronger effect = higher value; triggered by carbachol at its EC20; B-score at 10 µM; 310,000 tested, 0.45% active;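 active = B-score, a plate-corrected calcium signal, over three deviations above library mean, with baseline fluorescence within five deviations of library mean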;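 note: RGS4 expression induced by doxycycline in cells with stable M3 receptor; B-score is computed from the integrated fluorescence ratio over baseline after carbachol; higher B-score means a larger calcium signal and so more RGS4 inhibition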
Target sequence (P49798 whole entry, looked up): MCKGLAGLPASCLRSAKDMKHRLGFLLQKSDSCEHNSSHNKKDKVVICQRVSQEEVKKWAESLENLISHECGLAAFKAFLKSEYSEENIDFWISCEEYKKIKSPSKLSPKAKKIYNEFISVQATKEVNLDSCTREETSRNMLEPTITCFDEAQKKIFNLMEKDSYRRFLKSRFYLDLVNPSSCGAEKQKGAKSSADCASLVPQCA
RGS4 pot: RGS4 potentiators or activators, primary screen, cell-based, HEK293 M3R inducible RGS4, calcium flux | 310,000 tested, 0.92% active | B-score at 10 µM | carbachol calcium flux Fluo4; stronger effect = lower value;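 active = B-score of the integrated calcium signal more than 4 SD below the library mean, with starting fluorescence not abnormally high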;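 note: negative B-score means reduced calcium response which marks RGS4 activation or potentiation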
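Assay system: HEK293 FlpIn-TREx cells, stable M3R, doxycycline-inducible RGS4 / Probe or stimulus: carbachol, ECmax concentration / Times: overnight RGS4 induction, 30 min dye load 37 °C, 20 min compound RT / Signal: kinetic calcium fluorescence imaging with Fluo4-AM dye, 2 µM / Measure: Agonist-evoked peak-minus-minimum fluorescence over baseline, integrated ratio, B score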
MrgX1 PAM: positive allosteric modulators of MrgX1, primary screen, HEK293 cells, Fluo-4 calcium flux; Mas-related G-protein coupled receptor member X1 (Homo sapiens), Q96LB2; FDSS; stronger effect = higher value; B-score at 10 µM; 310,000 tested, 0.63% active; AID 588675, 2011;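 active = plate-corrected calcium response at least 3 library SD above typical, normal starting fluorescence, not activating the receptor alone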;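 note: compound read alongside a low EC10 to EC30 dose of BAM8-22 agonist; peak minus trough fluorescence over baseline measured at the second addition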
MrgX1 ag: agonists of human MrgX1 receptor, primary screen, HEK293 cells, Fluo-4 calcium flux; B-score at 10 µM; Mas-related G-protein coupled receptor member X1 (Homo sapiens), Q96LB2; AID 588627, 2011; Fluo-4 calcium fluorescence, agonist mode; stronger effect = higher value; 310,000 tested, 0.44% active;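 active = calcium response B-score plate-corrected fluorescence ratio at least 3 library SD, with starting fluorescence B-score inside 5 SD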
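Material: HEK293 cells stably expressing human MrgX1 receptor | Quantity: 15,000 cells per well | Times: Cells plated overnight, dye loaded 0.5 h 37 °C, 0.5 h room temperature | Measured by: Kinetic Fluo-4 NW fluorescence of intracellular calcium | Control set: Positive and negative controls per plate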
MrgX1 ant reconf: MrgX1 receptor antagonists, duplicate retest, confirmation, HEK293 cells, Fluo-4 calcium flux | shares compounds with MrgX1 antagonist | BAM8-22 calcium flux; stronger effect = lower value | remaining BAM8-22 calcium response % of control (stronger effect = lower value), % at 10 µM | 2,300 tested, 19% active;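 active = remaining agonist calcium response no higher than 100% minus 3 SD of agonist-only control wells, with starting fluorescence near control levels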;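 note: agonist BAM8-22 given at a near maximal EC90 to ECmax level; peak minus minimum fluorescence divided by baseline after agonist addition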
HEK293 Ca flux: nonspecific calcium signal in parental HEK293, confirmation, counter-screen for MrgX1 antagonist project, parental HEK293 cells, Fluo-4 calcium flux; shares compounds with MrgX1 antagonist; Fluo-4 calcium fluorescence, FDSS; fluorescence ratio F(max-min)/F0 at 10 µM; 4,000 tested, 2% active; AID 624111, 2012;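 active = duplicate-averaged calcium fluorescence ratio at least three times the standard deviation of buffer wells, a nonspecific response in parental cells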
HEK293 Ca counter: calcium response in parental HEK293 cells, primary screen, counter-screen for MrgX1 allosteric activator project, cell-based, Fluo-4 calcium flux, duplicate. fluorescence ratio F(max-min)/F0 at 10 µM. Fluo-4 fluorescence ratio; stronger effect = higher value. AID 624114, 2012. 4,000 tested, 0.4% active. shares compounds with MrgX1 antagonist;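 active = calcium fluorescence ratio, averaged over duplicates, at least 3 SD of the buffer-well ratio, meaning a nonspecific response in receptor-free cells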;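 note: untransfected parental HEK293 lacking MrgX1 used as counterscreen for MrgX1 allosteric activators; fluorescence change taken during the second addition on a kinetic imager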
HEK293 Ca cntr2: calcium response in parental HEK293 cells, primary screen, counter-screen for MrgX1 agonist project, cell-based, Fluo-4 calcium flux, duplicate, agonist mode; AID 624115, 2012; 4,000 tested, 8.7% active; Fluo-4 calcium fluorescence (FDSS); stronger effect = higher value; shares compounds with MrgX1 antagonist; fluorescence ratio F(max-min)/F0 at 10 µM;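 active = calcium fluorescence ratio at least three times the spread of buffer wells, meaning a non-specific response in parental cells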
Each line names hits and unclear results; the compound was inactive in the other large screens (follow-up assays come after a bar, where shown). This is a sample that favours compounds with a hit; in the whole collection about 3.5% have one here.

O=C1NCCN(C(=O)CCc2nnc(-c3ccsc3)o2)C1c1ccc(F)cc1 (stereo not given)	none
Cc1ccccc1OCc1nc2ccccc2c(=O)n1/N=C/c1c[nH]c2ccccc12	none
COc1cccc(CN(C)C(=O)c2cc(COc3ccc4ncccc4c3)on2)c1	MrgX1 antagonist -6.6 | MrgX1 ant reconf 69% | HEK293 Ca flux inactive | HEK293 Ca counter inactive | HEK293 Ca cntr2 inactive
Cc1cc(C)c(NC(=O)CSc2nnc(CNC(=O)c3ccco3)o2)c(C)c1	none
O=C(NCCS(=O)(=O)N1CCN(Cc2ccccc2)CC1)c1ccccc1	none
Cc1sc2nc(SCC(=O)N3CCOCC3)[nH]c(=O)c2c1-c1ccccc1	MrgX1 antagonist -5.1 | MrgX1 ant reconf inactive | HEK293 Ca flux inactive | HEK293 Ca counter inactive | HEK293 Ca cntr2 inactive
O=C(CSc1ccc(Cl)cc1)Nc1cc(-c2nc3ncccc3o2)ccc1Cl	none
O=C(Cc1cccs1)NCc1ccc2c(c1)OCO2	MrgX1 antagonist -8 | MrgX1 ant reconf inactive | HEK293 Ca flux inactive | HEK293 Ca counter inactive | HEK293 Ca cntr2 inactive
CCn1c2ccccc2c2cc(CN3CCN(S(=O)(=O)Cc4ccccc4)CC3)ccc21	MrgX1 antagonist -8.1 | MrgX1 ant reconf 80% | HEK293 Ca flux inactive | HEK293 Ca counter inactive | HEK293 Ca cntr2 inactive
Cc1cccc(C)c1OC(=O)CN(c1ccc(Cl)cc1)S(C)(=O)=O	MrgX1 antagonist -7.1 | MrgX1 ant reconf inactive | HEK293 Ca flux inactive | HEK293 Ca counter inactive | HEK293 Ca cntr2 inactive
Cn1c2ccccc2c(=O)c2c(=O)n(-c3ccccc3)c(C3CCCCC3)nc21	none
Cc1ccccc1NS(=O)(=O)c1nnc(NC(=O)C(C)C)s1	none
CC(C)N=C(N)N=C(N)Nc1ccc(Cl)cc1	none (no result: RGS4 inh, RGS4 pot)
O=C(/C=C/c1ccccc1)OCCCN=C1NS(=O)(=O)c2ccccc21	none
CCC(=O)N1CCN(c2ccc(NC(=O)c3ccco3)cc2Cl)CC1	none (no result: MrgX1 antagonist, MrgX1 PAM, MrgX1 ag)
CC(=O)NC1C(=O)N(CCN2CCOCC2)c2ccc(Br)cc21 (stereo not given)	MrgX1 antagonist -9.3 | MrgX1 ant reconf inactive | HEK293 Ca flux inactive | HEK293 Ca counter inactive | HEK293 Ca cntr2 47
COc1ccc(-c2csc(NC(C)c3nc4cc(Cl)c(N5CCCCC5)cc4n3CCCO)n2)cc1 (stereo not given)	none
Cc1cccc(C)c1NC(=O)CNC(=O)C12CC3CC(CC(O)(C3)C1)C2	MrgX1 antagonist -4.89 | MrgX1 ant reconf inactive | HEK293 Ca flux inactive | HEK293 Ca counter inactive | HEK293 Ca cntr2 inactive
O=C(Nc1cccc(C(=O)O)c1)/C(=C\c1ccccc1Cl)NC(=O)c1ccco1	none
CCOc1ccc(C(=O)N2CCN(c3ccccn3)CC2)cc1OCC	MrgX1 antagonist -4.8 | MrgX1 ant reconf inactive | HEK293 Ca flux inactive | HEK293 Ca counter inactive | HEK293 Ca cntr2 68
O=C(NCCc1ccc(Cl)cc1)C1CCN(S(=O)(=O)N2CCCC2)CC1	MrgX1 antagonist -5.7 | MrgX1 ant reconf inactive | HEK293 Ca flux inactive | HEK293 Ca counter inactive | HEK293 Ca cntr2 inactive
Cc1nn(C)c(C(=O)Nc2c(C)nn(Cc3c(F)c(F)c(F)c(F)c3F)c2C)c1Br	none
CCN(CC)CCCNC(=O)c1oc2ccc(S(=O)(=O)N3CC(C)CC(C)C3)cc2c1C (stereo not given)	none
Cc1ccc(C(CNS(=O)(=O)c2ccccc2)N2CCN(C)CC2)cc1 (stereo not given)	MrgX1 antagonist -8.1 | MrgX1 ant reconf inactive | HEK293 Ca flux inactive | HEK293 Ca counter inactive | HEK293 Ca cntr2 inactive
O=C(COc1ccc(S(=O)(=O)N2CCCC2)cc1Cl)NCc1ccccn1	MrgX1 antagonist -6.2 | MrgX1 ant reconf inactive | HEK293 Ca flux inactive | HEK293 Ca counter inactive | HEK293 Ca cntr2 inactive
COc1ccccc1NC(=O)c1ccc(-n2cncn2)nc1	MrgX1 antagonist -5.2 | MrgX1 ant reconf 78% | HEK293 Ca flux inactive | HEK293 Ca counter inactive | HEK293 Ca cntr2 inactive
c1cncc(-c2nnc3n2N=C(c2cccs2)CS3)c1	MrgX1 antagonist -4.7 | MrgX1 ant reconf inactive | HEK293 Ca flux inactive | HEK293 Ca counter inactive | HEK293 Ca cntr2 inactive
N=C1/C(=C\c2ccc(-c3cc(Cl)cc(Cl)c3)o2)C(=O)N=C2SC=C(c3ccccc3)N12	none
CCCN(CCC)CCNC(=O)CN1C(=O)COc2ccc(S(=O)(=O)N3CCOCC3)cc21	none
O=C(COc1cccc(NC(=O)c2cccs2)c1)c1ccc(F)cc1	MrgX1 antagonist -4.94 | MrgX1 ant reconf inactive | HEK293 Ca flux inactive | HEK293 Ca counter inactive | HEK293 Ca cntr2 inactive
Cc1ccc(C)c(S(=O)(=O)N2CCN(C(=O)Cc3ccccc3)CC2)c1	none
O=c1[nH]c2cc(Br)cnc2nc1/C=C(\O)c1ccc(F)cc1	MrgX1 antagonist -7 | MrgX1 ant reconf 75% | HEK293 Ca flux inactive | HEK293 Ca counter inactive | HEK293 Ca cntr2 inactive
Cn1c(-c2ccc(CN3CCCCC3)o2)nc2ccccc21	MrgX1 antagonist -5.3 | MrgX1 ant reconf inactive | HEK293 Ca flux inactive | HEK293 Ca counter inactive | HEK293 Ca cntr2 inactive
CN(C(=O)c1cccc(Br)c1)C1CCS(=O)(=O)C1 (stereo not given)	MrgX1 antagonist -4.5 | MrgX1 ant reconf inactive | HEK293 Ca flux inactive | HEK293 Ca counter inactive | HEK293 Ca cntr2 inactive
CCC/C=C1/CCCOC(C(=O)NCc2ccc(S(C)(=O)=O)cc2)(C(F)(F)F)C1 (stereo not given)	none
COc1ccc(C)cc1NC(=O)CN(C)S(=O)(=O)c1ccc2c(c1)CC(C)N2C(C)=O (stereo not given)	none
O=[N+]([O-])c1ccc(OCCCCCN2CCOCC2)cc1	none
COc1ccc(CCC(=O)N2CCN(C(=O)c3ccccc3)CC2)cc1	none
CC(C(=O)O)N(C(=O)c1ccccc1)c1ccc(F)cc1 (stereo not given)	MrgX1 antagonist -5.48 | MrgX1 ant reconf 81.2% | HEK293 Ca flux inactive | HEK293 Ca counter inactive | HEK293 Ca cntr2 inactive
